# Screening data as filed in PubChem BioAssay.
# Myeloid diff 2: promotes myeloid progenitor differentiation; 1% of 360,000 active; calls only at 10 µM; ER-HoxA9 myeloid progenitors, lysozyme-GFP differentiation, flow cytometry;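 active = normalized GFP-positive differentiation at or above the plate's own cutoff, the solvent-only control mean plus 3 SD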;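 also: cells exposed to compound for four days before flow analysis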
# Casp6 inh: inhibitors of human caspase-6; purified caspase-6, Z-VEID-R110 cleavage fluorescence; P55212; 0.53% of 350,000 active; inhibition, % at 12.5 µM;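 active = mean inhibition across replicates at least about 35%, with every replicate also reaching that limit, limit read from the data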;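 also: 0% = median of neutral control wells and 100% = no fluorescence left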
# Target sequence (P55212 24-179 limits assumed): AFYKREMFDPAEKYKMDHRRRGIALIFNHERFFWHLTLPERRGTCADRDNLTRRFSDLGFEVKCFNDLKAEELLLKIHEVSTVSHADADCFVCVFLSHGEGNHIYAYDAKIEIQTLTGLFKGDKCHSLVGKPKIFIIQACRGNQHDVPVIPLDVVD
# Target sequence (P55212 194-293 limits assumed): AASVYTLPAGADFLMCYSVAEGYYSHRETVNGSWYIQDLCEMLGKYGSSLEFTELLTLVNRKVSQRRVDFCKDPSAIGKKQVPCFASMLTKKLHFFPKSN
# T cell modulator: T cell immune modulation candidate; 2C CD8+ T cell-vesicle binding, flow cytometry; stronger effect = lower value; response (vesicle binding), % at 7 µM; 0.068% of 330,000 active; AID 2052;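 active = response, share of CD8 T cells binding vesicles, and their 90th percentile fluorescence all below set limits, cut at about 80% in these data, passing the limit was not always enough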;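 also: values below 100% mean blocked vesicle binding to the CD8+ T cells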
#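 Also added: QL9-peptide-loaded Drosophila micro-vesicles bearing Ld, ICAM-1 and B7-1; Test system: purified 2C TCR transgenic mouse naive CD8+ T cells; Measured by: cytometric PE anti-B7-1 and Alexa647 anti-CD8 signals after 1% paraformaldehyde fixation; Timing: binding step 1.5 h, 37 °C, antibody labelling 20 min, ice.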
# Vif inh: inhibitors of HIV Vif. HEK293T cells, Vif self-association by quenched fluorescence, imaging, 24 h. inhibition, % at 7.49 µM. 0.35% of 340,000 active. AID 602346; in the data active = inhibition above about 50%, passing the limit was not always enough
# An asterisk follows results filed as active; i = inactive; ? = inconclusive; · = no result shown; + = active, no number. The list is not random: actives were taken first. Their share in the collection is about 1.4%.
SMILES,Myeloid diff 2,Casp6 inh,T cell modulator,Vif inh
C/C=C/c1ccc2c(c1)O[C@@H](CN(C)Cc1ccccn1)[C@@H](C)CN([C@H](C)CO)S2(=O)=O,·,0,·,·
COc1ccc2c(c1)CC/C(=C/c1ccncc1)C2=O,+,·,106,-9
CCCNC(=O)N[C@H]1CC[C@@H](CCNS(=O)(=O)c2cccc(F)c2)O[C@@H]1CO,·,-20,·,·
CN1/C(=C/C=C(C#N)C#N)C=Cc2ccccc21,+,-6,69,-4
CCOC(=O)c1sc2ncc([N+](=O)[O-])cc2c1N,i,0,155,-6
Cc1cc(-c2nnc(SCC(=O)Nc3ccccc3F)n2N)n[nH]1,i,0,174,-4
CC1(C)CC(=O)C(C=Nc2cc(C(=O)c3ccccc3)ccc2N)=C(O)C1,+,1,230,-3
O=C(c1cccc(F)c1)N1CC(=O)N2[C@H](CO)[C@H](c3ccc(-c4ccccc4F)cc3)[C@H]2C1,·,2,·,·
CN(C)c1ccc(C=C2SC(=S)N(Cc3ccco3)C2=O)cc1,+,0,·,·
CC1CCN(C(=O)COC(=O)/C=C/c2ccco2)CC1,i,49*,266,16
Cc1c2c(cc3c1[nH]c1ccccc13)C=NCC2,+,-20,·,0
CCOC(=O)C1=C(C)N=c2s/c(=C\c3ccc(OCC(=O)O)c(OC)c3)c(=O)n2C1c1ccc(OC)cc1 (configuration not stated),i,6,116,-4
CCc1ccc(C(C)NC(=O)Cc2ccc(F)cc2)cc1 (configuration not stated),i,10,210,-5
O=C(O)c1cc(-c2cccnc2)nc2ccc(Br)cc12,+,0,101,2
CC1CCCCN1c1nc(-c2ccncc2)nc2ccccc12 (configuration not stated),+,-1,214,-2
CC(=O)Oc1ccc(C(=O)Nc2cccc(-c3nnc(-c4ccco4)o3)c2)cc1,+,-2,i,-10
CC(C)c1ccc(C(=O)Nc2ccc(N3CCOCC3)cc2)cc1,+,·,111,-7
Cc1noc(C)c1S(=O)(=O)N(C)C[C@H]1Oc2ccc(NC(=O)CCN3CCOCC3)cc2CC(=O)N([C@H](C)CO)C[C@@H]1C,·,4,·,·
COc1ccc(CN2C[C@@H](C)[C@H](OC)CN(C)C(=O)c3cc(NC(=O)c4nc5ccccc5s4)ccc3OC[C@H]2C)cc1,·,-2,·,·
N#C[C@H]1[C@@H](c2ccccc2-c2cccc(F)c2)[C@H](CO)N1C(=O)C1CC1,·,-2,·,·
COc1ccc(NC(=O)N(C)C[C@@H]2Oc3ccc(NS(=O)(=O)c4ccc(OC)cc4)cc3CC(=O)N([C@@H](C)CO)C[C@H]2C)cc1,·,-1,·,·
C[C@@H]1CCCCO[C@@H](CN(C)CC2CCCCC2)[C@@H](C)CN([C@@H](C)CO)C(=O)c2cc(NS(=O)(=O)c3cccs3)ccc2O1,·,0,·,·
COc1ccc(-n2c(COc3ccc(C)cc3)nnc2SCC(N)=O)cc1,+,·,361,1
COc1ccc(S(=O)(=O)NCC(=O)NCc2cc(=O)n(C)c(=O)n2C)cc1C,+,0,268,-5
CC(C)C#Cc1cnc2c(c1)C(=O)N([C@H](C)CO)C[C@@H](C)[C@@H](CN(C)C(=O)c1ccccc1F)O2,·,1,·,·
SMILES,Myeloid diff 2,Casp6 inh,T cell modulator,Vif inh
CN1CCN(CC(=O)Nc2ccc(Cl)cc2Cl)CC1,i,43*,257,0
C[C@@H]1CN([C@@H](C)CO)C(=O)c2cc(NC(=O)Cc3ccccc3)ccc2O[C@@H]1CN(C)Cc1ccc2c(c1)OCO2,·,4,·,·
CC(=O)c1ccc2cccc3c2c1N=CN3C,+,·,317,67*
CNC(=O)C[C@@H]1CC[C@H]2[C@@H](COC[C@H](O)CN2C(=O)c2ccccn2)O1,·,1,·,·
CCCCCC(=O)Nc1cc(S(=O)(=O)O)cc2cc(S(=O)(=O)O)cc(O)c12,i,98*,·,1
C/C(=N\NC(=O)Cn1cc([N+](=O)[O-])cn1)c1ccco1,i,2,0.0*,10
CCCC(=O)Nc1ccc2c(c1)C(=O)N(C)C[C@H](OC)[C@@H](C)CN(CC1CCCC1)[C@@H](C)CO2,·,7,·,·
CCC(=O)N1CC2(C1)[C@H](c1ccccc1)[C@@H](CO)N2C(=O)c1ccncc1,·,2,·,·
Cn1c(=O)c2c(nc(NCCc3ccccc3)n2Cc2ccc(F)cc2)n(C)c1=O,i,0,810,-17
O=C1/C(=C/c2cccs2)SC(=S)N1NS(=O)(=O)c1ccccc1,i,13,277,-2
Cc1ccc(C2=NN(S(C)(=O)=O)C(c3ccc4c(c3)OCO4)C2)cc1 (configuration not stated),+,1,276,·
Cc1c2ccncc2cc2c1[nH]c1ccccc12,?,-2,·,i
C[C@@H]1CCCCO[C@@H](CN(C)Cc2ccncc2)[C@H](C)CN([C@@H](C)CO)C(=O)c2cc(NC(=O)CCC(F)(F)F)ccc2O1,·,0,·,·
CCCCCCc1cc2cc(-c3nnc(-c4ccccc4OC)o3)c(=O)oc2cc1O,+,·,412,70*
Cc1ccc(NC(=O)CCNC(=O)c2ccc([N+](=O)[O-])cc2)cc1C,+,-3,238,1
C[C@H]1CN([C@@H](C)CO)C(=O)c2cc(NC(=O)Cn3cnnn3)ccc2O[C@H]1CN(C)Cc1ccc(-c2ccccc2)cc1,·,2,·,·
CCc1c(C)nc(SCC(=O)Nc2nc(-c3ccc(OC)cc3)cs2)[nH]c1=O,i,3,53*,0
COc1cc(Nc2nc3ccccc3n3nnnc23)cc(OC)c1OC,i,0,734,50*
COC(=O)[C@]1(C)N[C@H](CN(C)S(=O)(=O)c2ccc(OC(F)(F)F)cc2)[C@@H]2C(=O)N(C)C(=O)[C@@H]21,i,4,0.0*,0
c1ccc(-c2nnc(-c3ccncc3)nc2-c2ccccc2)cc1,i,-3,119,3
CC(C)(C)C(=O)N1CCN(c2nc3ccc(Br)cc3s2)CC1,+,-2,757,-1
C[C@H](CO)N1C[C@H](C)[C@@H](CN(C)S(=O)(=O)c2cccs2)OCCCC[C@H](C)Oc2ccc(NC(=O)Nc3ccc4c(c3)OCO4)cc2C1=O,·,0,·,·
CCC(C)NC(=O)c1ccc2nc(Cc3ccc(OC)cc3)oc2c1 (configuration not stated),i,-4,211,1
O=C(O)c1ccc(NC2=C(n3nnc4ccccc43)C(=O)c3ccccc3C2=O)cc1,i,83*,570,2
Cc1nnc2ccc(-c3cccc(NS(=O)(=O)c4cc(F)ccc4F)c3)nn12,i,2,590,71*
CN1C(=O)c2cc(NC(=O)Cc3cccs3)ccc2OC[C@@H]2O[C@@H](CC(=O)NCCc3ccncc3)CC[C@@H]21,·,69*,·,·
Cc1ccc(/C=C/C(=O)c2ccccc(=O)c2O)c(C)c1,i,39*,463,10
